Data on 19 compounds can be found in ChEMBL document CHEMBL4043202, “Synthesis, pH dependent, plasma and enzymatic stability of bergenin prodrugs for potential use against rheumatoid arthritis” (Bioorg Med Chem, 2017).

The structures appear in SMILES notation. pIC50: −log10 of the molar value. Converted amounts (≈) assume the structure as drawn. Some results are limits rather than exact numbers.

The nature of data set [1]: Partition coefficient, log P of the compound in water/n-octanol at pH 7.4 at 25 degC by HPLC method. In kind it is physicochemical. Summed up:
(§1)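 Miniaturised shake-flask method: water/n-octanol for log P and PBS pH 7.4/n-octanol for log D, at 25 °C. Tubes were shaken overnight at 500 rpm and centrifuged at 16000 RCF for 20 min to separate the phases. Compound in each phase was quantified by reversed-phase C18 HPLC with the column at 37 °C. Run in triplicate.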

The nature of data set [2]: Distribution coefficient, log D of the compound in PBS/n-octanol at pH 7.4 at 25 degC by HPLC method. Type of data set: physicochemical. A digest of the protocol:
as §1

Data set [3] in a line: Solubility in water. Type of data set: physicochemical.
Data set [4] can be described thus: Partition coefficient, log P of the compound. In kind it is physicochemical. As to conditions: octanol/water. Summed up:
as §1

A short description of data set [5]: Stability in pH 4.0 phosphate buffer assessed as compound remaining level at […] incubated for 24 hrs at 37 degC by HPLC method. As to conditions: for remaining at 24 h: pH 4.0 phosphate buffer, pH 4, read-out: Stability. In kind it is physicochemical.
Data set [6] is described as follows: Stability in pH 1.2 SGF assessed as compound remaining level at 120 mg/mL incubated for 24 hrs at 37 degC by HPLC method. A digest of the protocol:
(§2)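 SGF (pH 1.2) and SIF (pH 6.8) were prepared per USP 2000. Compound was incubated at 37 °C and sampled at 0 and 24 h. Samples were quenched with ice-cold acetonitrile and centrifuged. Prodrug and bergenin were measured by compound-specific isocratic RP-C8 HPLC-UV. Each analysis in triplicate.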

The nature of data set [7]: Stability in pH 6.8 SIF assessed as compound remaining level at 120 mg/mL incubated for 24 hrs at 37 degC by HPLC method. A digest of the protocol: as §2
A short description of data set [8]: Partition coefficient, log P of the compound in water/n-octanol at 25 degC by HPLC method. As to conditions: pH 7.4.
For a further data set, the target named is Interleukin-6 (Homo sapiens, UniProt P05231). As to the kind of experiment: Inhibition of IL6 (unknown origin).
Interleukin-6, sequence (P05231 whole entry): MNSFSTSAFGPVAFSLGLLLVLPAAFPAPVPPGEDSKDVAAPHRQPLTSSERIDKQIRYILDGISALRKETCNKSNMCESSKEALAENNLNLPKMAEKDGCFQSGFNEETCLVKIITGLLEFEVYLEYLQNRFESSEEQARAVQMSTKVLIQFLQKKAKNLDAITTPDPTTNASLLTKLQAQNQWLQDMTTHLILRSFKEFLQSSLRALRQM
The next data set concerns the target Tumor necrosis factor (Homo sapiens, UniProt P01375). Nature of the data set: Inhibition of TNFalpha (unknown origin).
A short description of data set [9]: Solubility in pH 1.0 buffer. Type of data set: physicochemical.
A short description of data set [10]: Solubility in pH 3.0 buffer. In kind it is physicochemical.
Data set [11] in a line: Solubility in pH 5.0 buffer. Type of data set: physicochemical.

Tumor necrosis factor, sequence (P01375 whole entry): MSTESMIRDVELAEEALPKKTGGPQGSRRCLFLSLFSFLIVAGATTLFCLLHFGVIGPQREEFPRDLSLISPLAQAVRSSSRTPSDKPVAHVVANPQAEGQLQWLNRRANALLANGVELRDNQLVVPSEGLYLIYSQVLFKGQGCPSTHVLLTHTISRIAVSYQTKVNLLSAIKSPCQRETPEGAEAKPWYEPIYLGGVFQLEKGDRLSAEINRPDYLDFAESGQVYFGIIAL

As usually defined, the logP is the decadic logarithm of the partition coefficient of the neutral form, usually between octanol and water. A high value points to a more lipophilic compound. What is called logD is lipophilicity at a set pH, counting ionised and neutral species. In the case of `COc1c(OC(=O)CC(C)C)cc2c(c1OC(=O)CC(C)C)[C@@H]1O[C@H](COC(=O)CC(C)C)[C@@H](OC(=O)CC(C)C)[C@H](OC(=O)CC(C)C)[C@H]1OC2=O`, in data set [1], the logP is 6.358. This compound had a logD in data set [2] of 6.45.

What is called solubility is the dissolved amount per volume that the medium holds. Read a low solubility as little dissolved substance. In [3], `Nc1ncn([C@@H]2O[C@H](CO)[C@@H](O)[C@H]2O)c(=O)n1` [AZACITIDINE] had a solubility of 89000 µg/mL (≈ 364 mM). Also, the lipophilicity (logP) in [4] was -3.1.

Consider `CCCOc1cc2c(c(OCCC)c1OC)[C@@H]1O[C@H](CO)[C@@H](O)[C@H](O)[C@H]1OC2=O`, for which, in data set [1], the logP came out at 1.655. The compound further had a logD in data set [2] of 1.51.

In data set [1], `COc1c(OC(=O)c2ccccc2C)cc2c(c1OC(=O)c1ccccc1C)[C@@H]1O[C@H](COC(=O)c3ccccc3C)[C@@H](OC(=O)c3ccccc3C)[C@H](O)[C@H]1OC2=O` gave a log partition coefficient (logP) of 1.751. In addition, the log distribution coefficient (logD) in data set [2] was determined as 1.61.

Compound `COc1c(OC(=O)c2ccccc2)cc2c(c1OC(=O)c1ccccc1)[C@@H]1O[C@H](COC(=O)c3ccccc3)[C@@H](O)[C@H](O)[C@H]1OC2=O` registered a logP in data set [1] of 2.553. In data set [2], this compound came in with a logD of 1.77.

`COc1c(OCc2ccccc2)cc2c(c1OCc1ccccc1)[C@@H]1O[C@H](CO)[C@@H](O)[C@H](O)[C@H]1OC2=O` came in with a pH-dependent lipophilicity (logD) in data set [2] of 1.98. In addition, the remaining at 24 h in data set [5] is 52.4%. In addition, the Stability in data set [6] worked out at 68.8%; in data set [7], 90.5%. Besides, the logP in data set [8] is 1.965.

`COc1c(OC(=O)c2c(F)cccc2F)cc2c(c1O)[C@@H]1O[C@H](COC(=O)c3c(F)cccc3F)[C@@H](O)[C@H](O)[C@H]1OC2=O` yielded a logP in data set [1] of 1.801. In data set [2], this compound yielded a logD of 1.86.

As for `COc1c(OC(=O)c2c(Cl)cc(Cl)cc2Cl)cc2c(c1O)[C@@H]1O[C@H](COC(=O)c3c(Cl)cc(Cl)cc3Cl)[C@@H](O)[C@H](O)[C@H]1OC2=O`, in data set [1], the logP was 3.693. This compound also had a logD in data set [2] of 3.89. For the same compound, the remaining at 24 h in [5] was determined as 76%. Moreover, the Stability in data set [6] turned out to be 86.5%; in [7], 87.5%.

Regarding `COc1c(OC(=O)c2ccc([N+](=O)[O-])cc2)cc2c(c1O)[C@@H]1O[C@H](COC(=O)c3ccc([N+](=O)[O-])cc3)[C@@H](O)[C@H](O)[C@H]1OC2=O`, the logP in data set [1] came to 2.508. The compound also returned a logD in data set [2] of 2.65. For the same compound, in data set [5], the remaining at 24 h stood at 45%. In addition, the Stability in [6] was determined as 91.6%; in data set [7], 59.5%.

Compound `CCCCOc1cc2c(c(OCCCC)c1OC)[C@@H]1O[C@H](CO)[C@@H](O)[C@H](O)[C@H]1OC2=O` yielded a log distribution coefficient (logD) in data set [2] of 2.83. Also, the logP in data set [8] is recorded as 2.495.

In data set [1], `COc1c(O)cc2c(c1O)[C@@H]1O[C@H](COC(=O)c3ccc([N+](=O)[O-])cc3)[C@@H](O)[C@H](O)[C@H]1OC2=O` registered a logP of 1.563. This compound showed a logD in data set [2] of 1.53.

For `COc1c(OC(C)=O)cc2c(c1O)[C@@H]1O[C@H](COC(C)=O)[C@@H](O)[C@H](O)[C@H]1OC2=O`, in data set [1], the lipophilicity (logP) was -0.494. The compound further displayed a logD in data set [2] of -1.06.

Take `COc1c(OC(=O)c2ccc(C(C)(C)C)cc2)cc2c(c1OC(=O)c1ccc(C(C)(C)C)cc1)[C@@H]1O[C@H](COC(=O)c3ccc(C(C)(C)C)cc3)[C@@H](OC(=O)c3ccc(C(C)(C)C)cc3)[C@H](OC(=O)c3ccc(C(C)(C)C)cc3)[C@H]1OC2=O`: the logP in [1] is listed as 0.771. The logD in [2] is 0.162. Besides, the remaining at 24 h in data set [5] stood at 104%. Also, the Stability was 109% in data set [6] and 86.1% in data set [7].

In general, pIC50 refers to −log10 of the IC50, conventionally taken in molar units. On to `COc1c(O)cc2c(c1O)[C@@H]1O[C@H](CO)[C@@H](O)[C@H](O)[C@H]1OC2=O` [BERGENIN], for which the solubility in data set [3] was above 1000 µg/mL; in data set [9], 1290 µg/mL (≈ 3.93 mM); in data set [10], 1080 µg/mL (≈ 3.29 mM); in data set [11], 1220 µg/mL (≈ 3.72 mM). The results for the logP in data set [4] and in data set [1] were -1.06 and -0.555, respectively. For the same compound, the figures for the negative logarithm of the IC50 (pIC50) on Interleukin-6 and on Tumor necrosis factor were 6.68 and 4.90, respectively. Besides, the logD in data set [2] was -0.947. For the same compound, in data set [5], the remaining at 24 h turned out to be 102%. Besides, the Stability in data set [6] was determined as 111%; in data set [7], 101%.

`COc1c(OC(C)=O)cc2c(c1OC(C)=O)[C@@H]1O[C@H](COC(C)=O)[C@@H](OC(C)=O)[C@H](OC(C)=O)[C@H]1OC2=O` [BERGENIN PENTAACETATE] showed a logP in [1] of 1.155. The compound also had a logD in data set [2] of 0.516. Also, the remaining at 24 h in [5] worked out at 119%. Also, the Stability in [6] came out at 99.1%; in [7] it was 100%.

In data set [1], `COc1c(OC(C)=O)cc2c(c1OC(C)=O)[C@@H]1O[C@H](COC(C)=O)[C@@H](OC(C)=O)[C@H](O)[C@H]1OC2=O` displayed a logP of 1.181. In [2], the logD stood at 0.429. In addition, the Stability in data set [5] (buffer, pH 4, 24 h) was determined as 122.03%; in [6], 92.3%; in data set [7] it was 41.8%.

With `CCCCCC(=O)OC[C@H]1O[C@H]2c3c(cc(OC(=O)CCCCC)c(OC)c3OC(=O)CCCCC)C(=O)O[C@@H]2[C@@H](OC(=O)CCCCC)[C@@H]1OC(=O)CCCCC`, the lipophilicity (logP) in data set [1] was found to be 5.967. The same compound had a pH-dependent lipophilicity (logD) in data set [2] of 6.06.

In turn, `COc1c(OC(=O)c2ccc(C(C)(C)C)cc2)cc2c(c1OC(=O)c1ccc(C(C)(C)C)cc1)[C@@H]1O[C@H](COC(=O)c3ccc(C(C)(C)C)cc3)[C@@H](O)[C@H](O)[C@H]1OC2=O` yielded a logP in [1] of 0.599. Moreover, in [2], the pH-dependent lipophilicity (logD) amounted to 0.552. Further, the remaining at 24 h in data set [5] is 95%. Besides, the values for the Stability in data set [6] and in data set [7] were 106% and 93.5%, respectively.

Regarding `CCCCCCCC(=O)OC[C@H]1O[C@H]2c3c(cc(OC(=O)CCCCCCC)c(OC)c3OC(=O)CCCCCCC)C(=O)O[C@@H]2[C@@H](OC(=O)CCCCCCC)[C@@H]1OC(=O)CCCCCCC`, the logP in data set [1] came out at 6.011. In data set [2], this compound gave a logD of 6.11.
